# Experimental data from different studies.
# Target: Cyclin-dependent kinase-like 5 (CDKL5, Homo sapiens, UniProt O76039)
# One construct used (O76039 1-960): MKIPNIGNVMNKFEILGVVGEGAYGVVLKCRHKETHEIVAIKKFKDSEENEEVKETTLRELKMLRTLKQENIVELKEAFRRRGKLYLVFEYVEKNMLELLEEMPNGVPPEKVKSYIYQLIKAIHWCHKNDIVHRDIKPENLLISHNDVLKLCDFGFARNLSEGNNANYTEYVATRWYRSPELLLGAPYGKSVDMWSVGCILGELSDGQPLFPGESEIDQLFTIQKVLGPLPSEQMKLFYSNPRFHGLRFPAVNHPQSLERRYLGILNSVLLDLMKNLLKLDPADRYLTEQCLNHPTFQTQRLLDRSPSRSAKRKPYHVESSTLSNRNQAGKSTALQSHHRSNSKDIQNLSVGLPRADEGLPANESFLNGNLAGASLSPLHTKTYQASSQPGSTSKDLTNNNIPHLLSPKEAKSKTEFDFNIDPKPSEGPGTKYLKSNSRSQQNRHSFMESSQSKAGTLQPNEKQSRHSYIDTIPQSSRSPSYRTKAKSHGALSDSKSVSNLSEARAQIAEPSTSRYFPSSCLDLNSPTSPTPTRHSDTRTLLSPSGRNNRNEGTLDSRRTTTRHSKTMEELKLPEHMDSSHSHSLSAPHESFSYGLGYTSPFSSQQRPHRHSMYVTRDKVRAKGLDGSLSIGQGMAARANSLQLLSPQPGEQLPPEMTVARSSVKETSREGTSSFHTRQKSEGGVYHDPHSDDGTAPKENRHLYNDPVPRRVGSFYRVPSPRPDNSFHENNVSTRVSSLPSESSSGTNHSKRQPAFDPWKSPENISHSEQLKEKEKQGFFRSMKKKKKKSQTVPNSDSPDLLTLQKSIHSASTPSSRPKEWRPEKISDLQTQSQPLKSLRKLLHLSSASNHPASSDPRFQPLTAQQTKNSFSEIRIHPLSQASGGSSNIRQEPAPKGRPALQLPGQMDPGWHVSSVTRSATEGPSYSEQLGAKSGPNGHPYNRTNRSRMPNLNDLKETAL
SMILES,effect on,technique,tested at,remaining binding
CCN1CCN(Cc2ccc(C(=O)Nc3ccc(C)c(Oc4ccc5c(c4)CC(=O)N5)c3)cc2C(F)(F)F)CC1,binding,competition with immobilised ligand,1 µM,100%
O=C(NCC1CCOCC1)c1n[nH]cc1NC(=O)c1c(F)cccc1F,binding,competition with immobilised ligand,1 µM,30%
N[C@@H]1CCN(c2nccc(-c3cnn4ncccc34)n2)C1,binding,,1 µM,100%
O=C(c1ccc(Nc2ncc(Cl)c(-c3ccc(Cl)s3)n2)cc1)N1CCC(N2CCCC2)CC1,binding,competition with immobilised ligand,1 µM,26%
CCCCN(CCCC)C(=O)CN1C[C@H](c2cc(OC)c3c(c2)OCO3)[C@@H](C(=O)O)[C@@H]1CC(C)(C)CCC,cell-free assay,competition with immobilised ligand,1 µM,71.4%
CN(C)c1nccc(-c2cnn3ncccc23)n1,binding,,1 µM,100%
C[C@@H](c1cccc(C#N)c1)n1cc(Cl)cc(C(N)=O)c1=N,binding,competition with immobilised ligand,1 µM,89%
c1cncc(-c2cccc(Nc3nccc(NC4CCCCC4)n3)c2)c1,binding,competition with immobilised ligand,10 µM,38%
Nc1ncc2c(n1)-c1c([nH]c3ccc(C#CC4CC4)cc13)CCCC2,binding,competition with immobilised ligand,1 µM,90%
CNCc1ccccc1-c1csc([C@@H](C)Nc2nc(C)nc3cc(OC)c(OC)cc23)c1,cell-free assay,competition with immobilised ligand,1 µM,94%
O=C(NCCCN1CCOCC1)c1ccc(Nc2ncc(Cl)c(-c3ccc(Cl)s3)n2)cc1,binding,competition with immobilised ligand,1 µM,26%
CCS(=O)(=O)c1cc2cc(C[C@](O)(CC(C)(C)c3ccc(F)cc3C(N)=O)C(F)(F)F)[nH]c2cn1,cell-free assay,competition with immobilised ligand,1 µM,100%
COc1ccnn2ncc(-c3ccnc(N(C)C)n3)c12,binding,,1 µM,86%
COc1ncc2cc3ccccc3nc2c1C#N,binding,competition with immobilised ligand,5 µM,90%
F[C@@H]1CCN(c2nccc(-c3cnn4ncccc34)n2)C1,binding,,1 µM,100%
O=C(NCc1ncc(C(F)(F)F)cc1Cl)c1ccc2c(c1)C1(CCS(=O)(=O)CC1)[C@H](C1CC1)N2S(=O)(=O)c1ccc(F)cc1,cell-free assay,competition with immobilised ligand,1 µM,78%
CC1CCCN1c1nccc(-c2cnn3ncccc23)n1 (stereo not drawn),binding,,1 µM,100%
O=C(c1ccc(Nc2ncc(Cl)c(-c3cc4ccccc4s3)n2)cc1)N1CCC(N2CCCC2)CC1,binding,competition with immobilised ligand,1 µM,32%
CNC(=O)[C@@H]1CC[C@@H](n2c(-c3ccc4cnccc4c3)nc3ccc(C(=O)NCc4cccc(C(N)=O)c4)cc32)C1,binding,competition with immobilised ligand,1 µM,100%
O=C(NS(=O)(=O)c1ccc(NCC2CCOCC2)c([N+](=O)[O-])c1)c1ccc(N2CCN(Cc3ccc(C(F)(F)F)cc3-c3ccc(Cl)cc3)CC2)cc1Oc1cnc2[nH]ccc2c1,cell-free assay,competition with immobilised ligand,1 µM,74%
C[C@H]1CCN(c2nccc(-c3cnn4ncccc34)n2)C1,binding,,1 µM,100%
